Measurements taken from ChEMBL document CHEMBL1151781, “Selectivity of inhibitors of endocannabinoid biosynthesis evaluated by activity-based protein profiling” (Bioorg Med Chem Lett, 2008).
Activity calls are given as the source filed them. No cut-off for these calls is given here.

Tests used:
[1] = biological target: T1, Neutral cholesterol ester hydrolase 1 (Mus musculus) (UniProt Q8BLF1); assay: Inhibition of KIAA1363 in mouse brain at 0.01 to 100 uM treated for 30 mins by SDS-PAGE using rhodamine-tagged FP probe; assay type: tissue-based
T1 sequence (whole entry): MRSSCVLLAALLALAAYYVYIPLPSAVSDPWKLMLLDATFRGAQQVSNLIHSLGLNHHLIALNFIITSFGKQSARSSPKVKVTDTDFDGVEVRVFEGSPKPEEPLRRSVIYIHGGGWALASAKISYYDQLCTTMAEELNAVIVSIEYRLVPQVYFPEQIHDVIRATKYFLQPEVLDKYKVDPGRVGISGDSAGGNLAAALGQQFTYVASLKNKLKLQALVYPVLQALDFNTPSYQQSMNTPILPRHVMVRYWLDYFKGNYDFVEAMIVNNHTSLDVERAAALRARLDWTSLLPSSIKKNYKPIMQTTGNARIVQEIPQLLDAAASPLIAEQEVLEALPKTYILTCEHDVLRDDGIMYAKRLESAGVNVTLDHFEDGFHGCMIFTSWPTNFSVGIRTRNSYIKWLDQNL
How it was run: (§1)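 Mouse brain membrane proteome preincubated with inhibitor across 0.01-100 μM for 30 min. A rhodamine-tagged fluorophosphonate probe (FP-Rh) was then added for 60 min. Samples were resolved by SDS-PAGE, and probe labeling of each hydrolase band was read by in-gel fluorescence scanning.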

[2] = biological target: Diacylglycerol lipase-alpha (Homo sapiens) (UniProt Q9Y4D2); assay: Inhibition of recombinant DAGLalpha overexpressed in african green monkey COS7 cells assessed as accumulation of 2-arachidonoylglycerol […]; assay type: cell-based; settings: COS-7
[3] = biological target: Monoglyceride lipase (Mus musculus) (UniProt O35678); assay: Inhibition of MAGL in mouse brain at 0.01 to 100 uM treated for 30 mins by SDS-PAGE using rhodamine-tagged FP probe; assay type: tissue-based; how it was run: as §1
[4] = biological target: T2, Fatty-acid amide hydrolase 1 (Mus musculus) (UniProt O08914); assay: Inhibition of FAAH in mouse brain at 0.01 to 100 uM treated for 30 mins by SDS-PAGE using rhodamine-tagged FP probe; assay type: tissue-based; how it was run: as §1
T2 sequence (whole entry): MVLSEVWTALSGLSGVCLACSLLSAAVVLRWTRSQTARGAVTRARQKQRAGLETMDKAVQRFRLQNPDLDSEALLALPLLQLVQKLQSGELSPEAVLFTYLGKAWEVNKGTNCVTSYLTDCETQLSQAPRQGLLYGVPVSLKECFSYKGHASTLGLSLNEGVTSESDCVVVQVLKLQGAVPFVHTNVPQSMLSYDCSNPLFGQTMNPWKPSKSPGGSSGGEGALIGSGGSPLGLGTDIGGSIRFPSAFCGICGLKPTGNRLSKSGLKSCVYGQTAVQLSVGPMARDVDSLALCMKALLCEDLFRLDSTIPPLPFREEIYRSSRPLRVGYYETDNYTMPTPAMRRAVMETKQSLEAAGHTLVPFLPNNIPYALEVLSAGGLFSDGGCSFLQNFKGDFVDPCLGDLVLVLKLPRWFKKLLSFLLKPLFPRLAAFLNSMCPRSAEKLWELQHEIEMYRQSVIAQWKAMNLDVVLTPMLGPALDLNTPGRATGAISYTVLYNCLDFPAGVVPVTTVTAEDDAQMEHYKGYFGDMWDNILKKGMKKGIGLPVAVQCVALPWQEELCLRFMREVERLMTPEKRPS

[5] = biological target: Phosphatidylserine lipase ABHD16A (Homo sapiens, UniProt O95870); assay: Inhibition of recombinant BAT5 transfected in HEK293T cells by SDS-PAGE using rhodamine-tagged FP probe; assay type: cell-based, HEK-293T
How it was run: (§2)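 HEK293T cells were transfected with cDNA for the target hydrolase. The transfected proteome was treated with inhibitor across 0.01-100 μM, then labeled with rhodamine-tagged fluorophosphonate probe (FP-Rh). Loss of probe labeling was read to give IC50. Values are means ± standard errors of three independent experiments.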

[6] = biological target: T3, Diacylglycerol lipase-alpha (Mus musculus) (UniProt Q6WQJ1); assay: Inhibition of DAGLalpha in mouse brain assessed as >15 average spectral count at 5 uM treated for 30 mins by ABPP-MudPIT assay; assay type: tissue-based
T3 sequence (whole entry): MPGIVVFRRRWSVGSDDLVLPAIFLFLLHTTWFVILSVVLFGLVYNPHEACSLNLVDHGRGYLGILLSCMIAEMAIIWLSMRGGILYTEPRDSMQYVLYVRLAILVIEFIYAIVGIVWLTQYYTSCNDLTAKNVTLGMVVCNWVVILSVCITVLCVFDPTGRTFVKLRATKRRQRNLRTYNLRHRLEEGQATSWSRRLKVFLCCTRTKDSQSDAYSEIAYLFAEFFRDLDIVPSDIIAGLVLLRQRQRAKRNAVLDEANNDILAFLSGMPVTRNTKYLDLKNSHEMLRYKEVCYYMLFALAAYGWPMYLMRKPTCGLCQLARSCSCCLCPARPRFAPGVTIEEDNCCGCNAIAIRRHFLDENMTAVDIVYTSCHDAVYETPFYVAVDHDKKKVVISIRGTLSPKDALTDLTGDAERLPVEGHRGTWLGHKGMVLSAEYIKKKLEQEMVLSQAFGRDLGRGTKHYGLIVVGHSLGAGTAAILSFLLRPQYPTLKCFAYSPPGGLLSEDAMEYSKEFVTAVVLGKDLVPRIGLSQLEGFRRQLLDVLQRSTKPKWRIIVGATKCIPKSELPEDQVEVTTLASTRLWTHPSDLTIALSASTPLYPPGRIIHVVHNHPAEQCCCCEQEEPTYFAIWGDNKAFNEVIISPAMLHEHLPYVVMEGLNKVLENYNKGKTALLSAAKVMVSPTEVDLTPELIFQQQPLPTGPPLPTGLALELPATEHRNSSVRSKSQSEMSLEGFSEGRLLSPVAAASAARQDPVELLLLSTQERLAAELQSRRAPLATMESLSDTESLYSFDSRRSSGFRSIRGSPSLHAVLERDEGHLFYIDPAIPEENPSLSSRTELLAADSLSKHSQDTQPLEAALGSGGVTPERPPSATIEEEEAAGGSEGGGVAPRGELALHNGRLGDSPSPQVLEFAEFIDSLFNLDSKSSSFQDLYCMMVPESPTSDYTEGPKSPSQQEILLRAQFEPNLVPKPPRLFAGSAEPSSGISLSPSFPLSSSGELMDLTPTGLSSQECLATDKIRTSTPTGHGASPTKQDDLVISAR

[7] = biological target: Lysophosphatidylserine lipase ABHD12 (Homo sapiens, UniProt Q8N2K0); assay: Inhibition of recombinant ABHD12 transfected in HEK293T cells by SDS-PAGE using rhodamine-tagged FP probe; assay type: cell-based, HEK-293T; how it was run: as §2
[8] = biological target: Diacylglycerol lipase-beta (Homo sapiens) (UniProt Q8NCG7); assay: Inhibition of recombinant DAGLbeta overexpressed in african green monkey COS7 cells assessed as accumulation of 2-arachidonoylglycerol […]; assay type: cell-based; settings: COS-7
[9] = biological target: Monoacylglycerol lipase ABHD6 (Mus musculus) (UniProt Q8R2Y0); assay: Inhibition of ABHD6 in mouse brain at 0.01 to 100 uM treated for 30 mins by SDS-PAGE using rhodamine-tagged FP probe; assay type: tissue-based; how it was run: as §1
[10] = biological target: Fatty-acid amide hydrolase 1 (Homo sapiens, UniProt O00519); assay: Inhibition of recombinant FAAH transfected in HEK293T cells by SDS-PAGE using rhodamine-tagged FP probe; assay type: cell-based, HEK-293T; how it was run: as §2
Fatty-acid amide hydrolase 1, sequence (O00519 whole entry): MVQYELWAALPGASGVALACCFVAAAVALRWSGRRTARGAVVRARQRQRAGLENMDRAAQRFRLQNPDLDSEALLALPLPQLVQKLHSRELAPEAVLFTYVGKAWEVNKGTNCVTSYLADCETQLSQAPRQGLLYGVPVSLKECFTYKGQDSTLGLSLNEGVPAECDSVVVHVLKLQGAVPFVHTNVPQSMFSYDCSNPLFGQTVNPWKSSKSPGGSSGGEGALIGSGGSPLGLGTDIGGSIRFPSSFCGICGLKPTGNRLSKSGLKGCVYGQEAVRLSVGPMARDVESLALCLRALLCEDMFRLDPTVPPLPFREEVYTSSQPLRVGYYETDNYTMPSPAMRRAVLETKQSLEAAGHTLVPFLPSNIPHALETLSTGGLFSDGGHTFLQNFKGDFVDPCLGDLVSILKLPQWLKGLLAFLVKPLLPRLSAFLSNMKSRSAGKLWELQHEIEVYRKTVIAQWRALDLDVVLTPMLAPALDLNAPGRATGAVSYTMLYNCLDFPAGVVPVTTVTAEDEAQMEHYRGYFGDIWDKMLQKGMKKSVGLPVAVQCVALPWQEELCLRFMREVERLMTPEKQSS

Monoglyceride lipase (Mus musculus), sequence (O35678 whole entry): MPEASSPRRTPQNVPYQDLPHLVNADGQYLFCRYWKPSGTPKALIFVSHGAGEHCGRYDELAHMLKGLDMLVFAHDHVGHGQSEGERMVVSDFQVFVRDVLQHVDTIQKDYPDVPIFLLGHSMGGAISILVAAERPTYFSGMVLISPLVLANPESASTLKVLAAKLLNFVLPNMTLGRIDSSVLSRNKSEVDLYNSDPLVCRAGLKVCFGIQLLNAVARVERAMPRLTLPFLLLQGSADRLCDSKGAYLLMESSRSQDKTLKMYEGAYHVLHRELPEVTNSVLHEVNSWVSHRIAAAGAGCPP
Diacylglycerol lipase-alpha (Homo sapiens), sequence (Q9Y4D2 whole entry): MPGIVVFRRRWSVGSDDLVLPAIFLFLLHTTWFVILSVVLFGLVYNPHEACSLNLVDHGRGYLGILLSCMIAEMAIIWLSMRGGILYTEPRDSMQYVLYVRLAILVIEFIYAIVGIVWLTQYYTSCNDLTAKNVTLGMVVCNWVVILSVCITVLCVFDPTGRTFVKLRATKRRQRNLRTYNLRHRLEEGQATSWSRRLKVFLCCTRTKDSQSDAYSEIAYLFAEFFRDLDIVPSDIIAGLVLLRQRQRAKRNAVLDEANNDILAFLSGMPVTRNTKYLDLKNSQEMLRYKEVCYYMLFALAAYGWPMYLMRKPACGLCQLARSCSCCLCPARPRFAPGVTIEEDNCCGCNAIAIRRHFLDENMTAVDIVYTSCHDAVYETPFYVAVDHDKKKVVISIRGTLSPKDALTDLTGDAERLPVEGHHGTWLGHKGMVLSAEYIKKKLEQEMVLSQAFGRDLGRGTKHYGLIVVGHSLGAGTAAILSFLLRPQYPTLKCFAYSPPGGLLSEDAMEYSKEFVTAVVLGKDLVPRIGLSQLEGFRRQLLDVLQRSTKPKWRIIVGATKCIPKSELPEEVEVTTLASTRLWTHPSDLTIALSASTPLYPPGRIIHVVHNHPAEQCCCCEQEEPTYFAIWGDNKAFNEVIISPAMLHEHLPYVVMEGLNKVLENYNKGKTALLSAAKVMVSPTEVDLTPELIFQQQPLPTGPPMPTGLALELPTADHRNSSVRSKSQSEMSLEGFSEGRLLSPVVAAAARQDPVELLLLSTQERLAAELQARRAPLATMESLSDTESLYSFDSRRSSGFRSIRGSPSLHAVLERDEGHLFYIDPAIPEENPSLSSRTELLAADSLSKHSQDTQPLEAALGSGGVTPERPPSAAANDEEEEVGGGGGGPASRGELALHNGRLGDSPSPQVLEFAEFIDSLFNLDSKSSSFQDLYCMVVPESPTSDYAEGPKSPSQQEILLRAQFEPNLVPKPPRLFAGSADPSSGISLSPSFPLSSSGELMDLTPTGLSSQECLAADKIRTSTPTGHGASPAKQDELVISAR
Phosphatidylserine lipase ABHD16A, sequence (O95870 whole entry): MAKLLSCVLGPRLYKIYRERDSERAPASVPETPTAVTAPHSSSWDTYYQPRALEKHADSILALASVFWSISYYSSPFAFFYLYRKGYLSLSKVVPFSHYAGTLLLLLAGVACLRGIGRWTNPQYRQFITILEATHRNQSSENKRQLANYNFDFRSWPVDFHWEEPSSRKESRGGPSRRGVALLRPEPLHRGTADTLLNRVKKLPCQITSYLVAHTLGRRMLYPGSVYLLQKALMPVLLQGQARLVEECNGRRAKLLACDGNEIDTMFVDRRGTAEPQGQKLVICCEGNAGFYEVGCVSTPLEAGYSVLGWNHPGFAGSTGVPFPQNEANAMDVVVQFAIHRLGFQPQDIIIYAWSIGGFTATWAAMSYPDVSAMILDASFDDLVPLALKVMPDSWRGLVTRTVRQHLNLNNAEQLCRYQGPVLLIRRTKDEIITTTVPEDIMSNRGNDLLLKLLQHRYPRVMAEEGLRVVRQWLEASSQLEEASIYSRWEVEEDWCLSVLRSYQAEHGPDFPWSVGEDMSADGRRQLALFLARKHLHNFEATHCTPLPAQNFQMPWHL
Lysophosphatidylserine lipase ABHD12, sequence (Q8N2K0 whole entry): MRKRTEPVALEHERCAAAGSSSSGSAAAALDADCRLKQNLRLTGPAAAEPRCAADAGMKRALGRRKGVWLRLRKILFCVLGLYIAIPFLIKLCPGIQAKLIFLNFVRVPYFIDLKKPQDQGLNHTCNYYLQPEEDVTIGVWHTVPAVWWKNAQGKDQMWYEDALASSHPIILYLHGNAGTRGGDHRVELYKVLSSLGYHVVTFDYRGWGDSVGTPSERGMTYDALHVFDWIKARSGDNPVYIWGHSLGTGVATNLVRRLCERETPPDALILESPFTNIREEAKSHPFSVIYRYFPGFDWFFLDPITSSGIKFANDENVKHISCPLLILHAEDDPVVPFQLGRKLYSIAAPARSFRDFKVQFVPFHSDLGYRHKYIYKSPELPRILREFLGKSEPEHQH
Diacylglycerol lipase-beta (Homo sapiens), sequence (Q8NCG7 whole entry): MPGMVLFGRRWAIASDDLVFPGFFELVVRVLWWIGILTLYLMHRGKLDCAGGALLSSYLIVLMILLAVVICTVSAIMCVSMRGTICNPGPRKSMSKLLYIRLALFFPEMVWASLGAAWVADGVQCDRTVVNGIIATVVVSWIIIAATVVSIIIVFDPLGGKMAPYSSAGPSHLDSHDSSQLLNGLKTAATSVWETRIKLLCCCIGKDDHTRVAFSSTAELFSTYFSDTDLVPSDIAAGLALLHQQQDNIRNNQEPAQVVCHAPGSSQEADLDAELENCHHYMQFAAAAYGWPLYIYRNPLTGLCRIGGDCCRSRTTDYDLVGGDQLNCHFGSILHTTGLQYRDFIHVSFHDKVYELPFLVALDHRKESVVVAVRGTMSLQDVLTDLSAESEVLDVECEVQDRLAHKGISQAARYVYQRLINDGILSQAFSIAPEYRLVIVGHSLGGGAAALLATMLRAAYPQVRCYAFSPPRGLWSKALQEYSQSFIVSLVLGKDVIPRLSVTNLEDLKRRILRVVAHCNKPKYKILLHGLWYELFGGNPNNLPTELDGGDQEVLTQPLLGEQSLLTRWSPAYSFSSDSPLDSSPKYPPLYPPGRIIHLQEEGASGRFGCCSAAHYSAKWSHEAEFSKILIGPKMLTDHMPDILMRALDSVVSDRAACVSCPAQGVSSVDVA
Monoacylglycerol lipase ABHD6 (Mus musculus), sequence (Q8R2Y0 whole entry): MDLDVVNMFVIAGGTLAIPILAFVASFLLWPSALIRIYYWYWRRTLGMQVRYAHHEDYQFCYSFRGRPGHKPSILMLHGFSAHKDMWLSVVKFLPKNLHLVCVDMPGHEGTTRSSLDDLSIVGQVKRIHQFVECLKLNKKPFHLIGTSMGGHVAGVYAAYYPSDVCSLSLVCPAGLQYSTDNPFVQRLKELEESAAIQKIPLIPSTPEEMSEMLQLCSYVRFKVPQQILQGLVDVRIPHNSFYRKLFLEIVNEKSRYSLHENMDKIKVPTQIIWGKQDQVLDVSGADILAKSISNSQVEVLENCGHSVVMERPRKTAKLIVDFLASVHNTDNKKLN

## O=C(NCCCCCCNC(=O)ON=C1CCCCC1)ON=C1CCCCC1
[1]
  Activity: Active
[2]
  Activity: Active
[3]
  Activity: Active
[4]
  Activity: Active
[5]
  IC50: 23 µM
[6]
  Activity: inactive
[7]
  IC50: > 100 µM
[8]
  Activity: Active
[9]
  Activity: Active
[10]
  IC50: 70 µM

## CCCCCCCCCCC[C@@H](C[C@@H]1OC(=O)[C@H]1CCCCCC)OC(=O)[C@H](CC(C)C)NC=O [ORLISTAT]
[1]
  Activity: Active
[2]
  Activity: Active
[3]
  Activity: Active
[4]
  Activity: Active
[5]
  IC50: 0.03 µM
[6]
  Activity: inactive
[7]
  IC50: 0.08 µM
[8]
  Activity: Active
[9]
  Activity: Active
[10]
  IC50: > 100 µM
